# In ChEMBL document CHEMBL4266059, “Synthesis of Cyanoenone-Modified Diterpenoid Analogs as Novel Bmi-1-Mediated Antitumor Agents” (ACS Med Chem Lett, 2018):
# Calls of active or inactive are those of the source. The rule behind the calls is not given here.
# Key:
# [1] = test system: HCT-116; experiment: Inhibition of cancer stem cell proliferation in human HCT116 cells assessed as CD133/CD44-positive cell population at 1 uM after 48 hrs by flow cytometry (reference value: 85.1 to 86.6%); assay type: functional; design: scale not given: the % may be the effect or the level left
# [2] = test system: HCT-116; experiment: Antimigratory activity against human HCT116 cells at 0.5 uM after 24 hrs by crystal violet staining based transwell migration assay relative to control; assay type: functional
# In short: (§1)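 HCT116 cells in transwell chambers; migration compared with untreated control (0 μM).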
# [3] = test system: Mus musculus; experiment: Toxicity in nude mouse xenografted with human HCT116 cells assessed as abnormality in kidney at 5 to 10 mg/kg/day, ip for 18 days by hematoxylin and eosin staining based microscopic analysis; assay type: organism-based; details: in vivo, 432 h
# In short: (§2)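 HCT116 subcutaneous xenografts in nude mice; mice randomized into groups of n = 6 and given vehicle (DMSO), test article or reference intraperitoneally daily for 18 days, then sacrificed. End points were excised tumor weight and volume, body weight, histology of heart, liver, spleen, lung and kidney, and immunohistochemistry of tumors for Ki67 and Bmi-1.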
# [4] = test system: HCT-116; experiment: Antimigratory activity against human HCT116 cells at 1 uM after 24 hrs by crystal violet staining based transwell migration assay relative to control; assay type: functional; in short: as §1
# [5] = Selectivity index, ratio of IC50 for HAF to IC50 for human HCT8 cells; assay type: toxicity; details: HAF cells versus HCT8 cells, read-out: Ratio IC50
# [6] = test system: HCT-116; experiment: Antitumor activity against human HCT116 cells xenografted in nude mouse assessed as reduction in Ki67 expression in tumor at 5 to 10 mg/kg/day, ip for 18 days by IHC analysis; assay type: functional, organism-based; in short: as §2
# [7] = test system: HT-29; experiment: Antiproliferative activity against human HT-29 cells after 72 hrs by SRB assay; assay type: functional, cell-based; details: HT-29, 72 h
# [8] = molecular target: T1, Polycomb complex protein BMI-1 (Homo sapiens) (UniProt P35226); experiment: Inhibition of Bmi1 in human HCT116 cells assessed as reduction in H2A-K119Ub level after 8 hrs by Western blot analysis; assay type: cell-based
# T1 sequence (whole entry): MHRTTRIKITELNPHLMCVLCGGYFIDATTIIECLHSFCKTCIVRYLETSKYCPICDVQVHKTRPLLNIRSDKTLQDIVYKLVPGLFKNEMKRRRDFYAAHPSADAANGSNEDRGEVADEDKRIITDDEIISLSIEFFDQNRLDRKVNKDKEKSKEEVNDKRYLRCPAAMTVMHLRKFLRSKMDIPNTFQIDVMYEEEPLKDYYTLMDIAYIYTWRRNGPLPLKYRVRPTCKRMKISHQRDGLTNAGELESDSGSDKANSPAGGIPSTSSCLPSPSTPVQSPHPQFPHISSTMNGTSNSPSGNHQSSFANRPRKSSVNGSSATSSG
# In short: (§3)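 HCT116 cells treated with test agents at the indicated concentrations for 8 h. Bmi-1, H2A-K119 ubiquitinated H2A (ub-H2A), total H2A and Ring1b detected by Western blot.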
# [9] = test system: HCT-8; experiment: Antiproliferative activity against human HCT8 cells after 72 hrs by SRB assay; assay type: functional, cell-based; details: HCT-8, 72 h
# [10] = Selectivity index, ratio of IC50 for HAF to IC50 for human HT-29 cells; assay type: toxicity; details: HAF cells versus HT-29 cells, read-out: Ratio IC50
# [11] = test system: Mus musculus; experiment: Toxicity in nude mouse xenografted with human HCT116 cells assessed as abnormality in spleen at 5 to 10 mg/kg/day, ip for 18 days by hematoxylin and eosin staining based microscopic analysis; assay type: organism-based; details: in vivo, 432 h; in short: as §2
# [12] = test system: HCT-116; experiment: Effect on total Ring1b protein expression in human HCT116 cells at 0.5 to 4 uM after 8 hrs by Western blot analysis; assay type: functional, cell-based; in short: as §3
# [13] = Antiproliferative activity against HAF after 72 hrs by SRB assay; design: species or system Homo sapiens
# [14] = test system: Mus musculus; experiment: Decrease in Bmi1 expression in tumors of nude mouse xenografted with human HCT116 cells at 5 to 10 mg/kg/day, ip for 18 days by IHC analysis; assay type: functional, organism-based; in short: as §2
# [15] = test system: HCT-116; experiment: Inhibition of Bmi1 protein expression in human HCT116 cells after 8 hrs by Western blot analysis; assay type: functional, cell-based
# [16] = test system: HCT-116; experiment: Induction of apoptosis in human HCT116 cells after 48 hrs by Annexin V/propidium iodide staining based flow cytometry; assay type: functional, cell-based
# In short: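 HCT116 cells treated for 48 h; apoptosis scored by flow cytometry as early and late apoptotic fractions, compared with untreated controls.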
# [17] = test system: HCT-116; experiment: Induction of apoptosis in human HCT116 cells at 1 uM after 48 hrs by Annexin V/propidium iodide staining based flow cytometry relative to control; assay type: functional
# [18] = test system: HCT-116; experiment: Inhibition of colony formation in human HCT116 cells after 7 days by crystal violet staining based assay; assay type: functional, cell-based
# In short: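 HCT116 colony formation assay over a concentration series; read-out was colony number and size.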
# [19] = test system: HCT-116; experiment: Effect on total H2A protein expression in human HCT116 cells at 0.5 to 4 uM after 8 hrs by Western blot analysis; assay type: functional, cell-based; in short: as §3
# [20] = Selectivity index, ratio of IC50 for HAF to IC50 for human HCT116 cells; assay type: toxicity; details: HAF cells versus HCT116 cells, read-out: Ratio IC50
# [21] = test system: Mus musculus; experiment: Toxicity in nude mouse xenografted with human HCT116 cells assessed as abnormality in liver at 5 to 10 mg/kg/day, ip for 18 days by hematoxylin and eosin staining based microscopic analysis; assay type: organism-based; details: in vivo, 432 h; in short: as §2
# [22] = test system: Mus musculus; experiment: Toxicity in nude mouse xenografted with human HCT116 cells assessed as change in body weight at 5 to 10 mg/kg/day, ip for 18 days; assay type: organism-based; details: in vivo, 432 h; in short: as §2
# [23] = test system: HCT-116; experiment: Antimigratory activity against human HCT116 cells after 24 hrs by crystal violet staining based transwell migration assay; assay type: functional, cell-based
# In short: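 HCT116 cells were tested for migration through a transwell chamber at 0.5 and 1 μM, compared against an untreated (0 μM) control. Significance was assessed versus that control.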
# [24] = test system: Mus musculus; experiment: Toxicity in nude mouse xenografted with human HCT116 cells assessed as abnormality in lung at 5 to 10 mg/kg/day, ip for 18 days by hematoxylin and eosin staining based microscopic analysis; assay type: organism-based; details: in vivo, 432 h; in short: as §2
# [25] = test system: HCT-116; experiment: Antiproliferative activity against human HCT116 cells after 72 hrs by SRB assay; assay type: functional, cell-based; details: HCT-116, 72 h
# [26] = test system: HCT-116; experiment: Antitumor activity against human HCT116 cells xenografted in nude mouse assessed as tumor growth inhibition at 5 mg/kg/day, ip for 18 days; assay type: functional, organism-based; in short: as §2
# [27] = test system: Mus musculus; experiment: Toxicity in nude mouse xenografted with human HCT116 cells assessed as abnormality in heart at 5 to 10 mg/kg/day, ip for 18 days by hematoxylin and eosin staining based microscopic analysis; assay type: organism-based; details: in vivo, 432 h; in short: as §2
# [28] = test system: HCT-116; experiment: Inhibition of cancer stem cell proliferation in human HCT116 cells assessed as decrease in CD133/CD44-positive cell population after 48 hrs by flow cytometry; assay type: functional, cell-based
# In short: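 HCT116 cells, which coexpress CD133 and CD44; the CD133+/CD44+ stem-like population was quantified by flow cytometry after treatment over a concentration series.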
smiles,measurement,setting,value
COc1cc2c(cc1C(=O)Nc1ccccc1OC(F)(F)F)CC[C@H]1C(C)(C)C(=O)C(C#N)=C[C@]21C,Activity,[1],56.1%
same,Activity,[2],30%
same,Activity,[3],Non-Toxic
same,Activity,[4],70%
same,selectivity ratio,[5],7.3 to 13.1
same,Activity,[6],Active
same,IC50,[7],450 nM
same,inhibition,[8],Dose-dependent effect
same,IC50,[9],360 nM
same,selectivity ratio,[10],7.3 to 13.1
same,Activity,[11],Non-Toxic
same,Activity,[12],inactive
same,IC50,[13],3280 nM
same,Activity,[14],Active
same,inhibition,[15],Dose-dependent effect
same,IC50,"[15]; HCT-116, 8 h",830 nM
same,Activity,[16],Dose-dependent effect
same,Activity,[17],20.29%
same,inhibition,[18],Dose-dependent effect
same,Activity,[19],inactive
same,selectivity ratio,[20],7.3 to 13.1
same,Activity,[21],Non-Toxic
same,Activity,[22],Non-Toxic
same,Activity,[23],Dose-dependent effect
same,Activity,[24],Non-Toxic
same,IC50,[25],250 nM
same,TGI,[26],Active
same,Activity,[27],Non-Toxic
same,inhibition,[28],Dose-dependent effect
